# Hits are enriched below; roughly 4.5% of the tested compounds scored in any of these assays.
# STAT1 act = STAT1 signaling activators, primary screen, cell-based, HTS, luciferase reporter | NIH 3T3 STAT1-luciferase reporter, IFN-gamma, luminescence; 100% = IFN-gamma alone, no compound | actives 2.6% (n = 200,000) | activation (% of control), % at 5.5 µM;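 active = activation above the screen-wide mean activation plus 3 SD, cut at about 130% in these data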;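 also: raw ratio to IFN-gamma control signal so 100% means no change and 0% no light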
# MDM2 E3 inh = MDM2-luciferase reporter signal enhancers, primary screen, MDM2 E3 ligase inhibitor project, cell-based, luminescence, 1536-well; AID 1230, 2008; cell-based MDM2 ubiquitination luciferase reporter, 2 h; 0 = plate control, 100 = twice control, blank-subtracted; actives 0.11% (n = 210,000); signal enhancement, % at 5 µM; E3 ubiquitin-protein ligase Mdm2 (Homo sapiens), Q00987;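 active = signal enhancement of 30% or more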;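 also: luminescence tracks abundance of the self-degrading MDM2-luciferase fusion protein; higher signal means inhibition of MDM2 E3 ligase activity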
#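 Test system: mammalian cells stably expressing self-ubiquitinating, self-degrading MDM2 E3–luciferase fusion; Amount: 2000 cells in each well; Medium: DMEM; Schedule: 4 h settle plus 2 h compound, 37 °C; Technique: SteadyLite luciferase luminescence after 15 min room-temperature reagent incubation; Benchmarks: plate control and blank wells.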
# PERK inhibitor = block of dimerizer-induced PERK translation repression, primary screen, PERK inhibitor project, CHO PERK-DD cells, SEAP luminescence, HTS; AID 1416, 2008; CHO PERK-DD fusion, SEAP luminescence translation reporter; actives 0.17% (n = 220,000); inhibition, % at 5.6 µM;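 active = inhibition above the mean inhibition of all tested compounds plus 3 SD, set separately per screening campaign, cut at about 2.9% in these data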;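 also: PERK kinase domain activated by AP20187 dimerizer at 100 nM; 0% = DMSO with dimerizer and 100% = rapamycin at 8.4 µM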
# AHR activator = AHR activators, primary screen, cell-based, luminescence, luciferase reporter, human; AHR-responsive luciferase reporter cells; activation, % at 5 µM; actives 2.5% (n = 320,000); AID 2796, 2010; in the data active = activation above about 47%;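 also: 0% = vehicle wells and 100% = reference agonist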
# Target sequence (P35869 whole entry, looked up): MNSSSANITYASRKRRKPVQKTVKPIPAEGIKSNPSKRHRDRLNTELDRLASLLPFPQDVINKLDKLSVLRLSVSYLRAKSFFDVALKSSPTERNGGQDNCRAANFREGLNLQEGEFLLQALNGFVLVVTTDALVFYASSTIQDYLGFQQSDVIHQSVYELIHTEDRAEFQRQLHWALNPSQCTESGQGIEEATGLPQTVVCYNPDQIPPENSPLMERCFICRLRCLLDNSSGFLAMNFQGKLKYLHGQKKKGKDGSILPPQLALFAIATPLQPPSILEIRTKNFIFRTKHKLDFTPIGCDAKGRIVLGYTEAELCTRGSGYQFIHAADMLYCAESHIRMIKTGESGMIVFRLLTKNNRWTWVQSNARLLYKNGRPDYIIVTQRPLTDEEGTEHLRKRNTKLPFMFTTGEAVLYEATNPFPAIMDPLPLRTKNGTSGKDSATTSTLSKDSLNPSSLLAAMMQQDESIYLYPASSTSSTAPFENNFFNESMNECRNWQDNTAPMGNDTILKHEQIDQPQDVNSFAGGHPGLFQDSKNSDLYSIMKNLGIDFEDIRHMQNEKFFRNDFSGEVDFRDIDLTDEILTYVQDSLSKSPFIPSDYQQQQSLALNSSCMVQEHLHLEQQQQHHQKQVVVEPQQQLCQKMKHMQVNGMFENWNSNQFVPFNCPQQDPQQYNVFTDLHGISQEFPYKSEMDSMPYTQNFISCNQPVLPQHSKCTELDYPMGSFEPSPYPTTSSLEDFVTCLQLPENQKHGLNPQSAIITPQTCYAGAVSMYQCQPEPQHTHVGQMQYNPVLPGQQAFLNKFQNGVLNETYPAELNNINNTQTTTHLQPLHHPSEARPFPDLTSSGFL
# NF-kB neuron act = activators of NF-kB expression in neurons, primary screen, cell-based, HTS; human neuronal cells, NF-kB reporter expression; stronger effect = higher value; fold change at 12.5 µM; actives 1.6% (n = 190,000); in the data active = fold change above about 3.3
# APP 5'UTR act = activators of APP 5'UTR luciferase reporter, primary screen, SH-SY5Y cells | actives 1% (n = 190,000) | activation, % at 2 µM | SH-SY5Y APP 5'UTR luciferase reporter, luminescence; zero percent = DMSO vehicle wells;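 active = activation above a set limit, based on mean plus 3 SD of controls, cut at about 140% in these data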
# An asterisk follows results filed as active; nt = no result given.
SMILES,STAT1 act,MDM2 E3 inh,PERK inhibitor,AHR activator,NF-kB neuron act,APP 5'UTR act
CCOC(=O)c1oc2ccccc2c1COC(=O)CNC(=O)c1ccco1,nt,nt,nt,-1,nt,nt
Cc1nnc(SCc2nc3ccccc3s2)n1N,134*,-19,1,34,1.6,91
N/C(=N\OC(=O)/C=C/c1ccccc1)c1ccccn1,110,-43,0,2,1.1,160*
COc1ccc(/C(C)=N/Nc2nc3ccccc3nc2C)cc1OC,nt,-23,-2,77*,nt,nt
Cc1ccc(C(=O)OC/C(O)=C(\C#N)c2nc3ccccc3[nH]2)cc1S(=O)(=O)N1CCOCC1,92,-16,0,18,0.9,-2
Cc1ccc(-c2nc(-c3ccccn3)no2)cc1Cl,28,1,1,2,0.59,159*
COc1ccccc1NC(=O)CC(=O)Nc1ccccc1OC,nt,nt,nt,69*,nt,nt
Cc1cccc(-n2ncc3c(NC(C)C)ncnc32)c1,150*,-51,0,-5,5*,158*
Oc1ccccc1-c1ccn[nH]1,nt,nt,nt,2,nt,nt
Cc1ccc(NC(=O)c2cc(C(=O)Nc3ccc(C)cc3)n(C)n2)cc1,nt,nt,nt,62*,nt,nt
CCCCNC(=O)c1cc2c(-c3ccc(Cl)cc3)nn(C)c2s1,101,9,0,50*,0.92,-1
O=[N+]([O-])c1ccc(-c2cn(-c3ccccc3)c(=S)[nH]2)cc1,131*,-1,-1,47*,1.1,40
CCn1c(/C=C/c2cccc([N+](=O)[O-])c2)nc2ccccc2c1=O,103,-16,0,68*,0.7,8
COc1cccc(C(=O)NC2CCCN(C3Cc4ccccc4C3)C2)c1OC (stereo unspecified),nt,nt,nt,12,nt,nt
Nc1nc(NCc2ccccc2)nc(Nc2ccc(F)cc2)c1[N+](=O)[O-],98,-4,0,103*,1.4,11
CCN=c1scc(C)n1/N=C/c1cc(Br)c(O)c(OC)c1,102,-8,1,49*,1.1,22
C[C@]12c3[nH]c4ccccc4c3CCN1C(=O)C(CC(=O)NCCCn1ccnc1)C[C@@H]2C(=O)N1CCCCC1 (stereo partly specified),nt,nt,nt,1,nt,nt
O=C(COC(=O)COc1ccccc1F)NCc1ccco1,nt,nt,nt,-3,nt,nt
CN(Cc1cn(-c2ccccc2)nc1-c1ccc2c(c1)OCO2)Cc1nccn1C,105,0,-1,48*,0.86,-8
O=C(Nc1cccc(O)c1)c1cnn2cccnc12,120,-25,1,50*,1.7,nt
Cc1cccc(C(=O)NCCNc2nc3cc(C)c(C)cc3cc2C)c1,100,-10,0,35,1.3,1
O=C(Nc1ccnn1C1CCN(Cc2ccccc2F)CC1)C1CCCC1,nt,nt,nt,5,nt,nt
O=C(Nc1cccc(Cl)c1)c1ccccc1,nt,nt,nt,9,nt,nt
CC1=C(C(=O)Nc2ccc(C(=O)NCCCN3CCCCC3)cc2)SCCO1,nt,nt,nt,0,nt,nt
Cc1cc(C)nc(SSc2nc(C)cc(C)n2)n1,nt,nt,nt,1,nt,nt
SMILES,STAT1 act,MDM2 E3 inh,PERK inhibitor,AHR activator,NF-kB neuron act,APP 5'UTR act
Cc1c(CCOC(=O)c2cccc([N+](=O)[O-])c2)sc[n+]1CC(=O)c1ccccc1,93,0,0,2,0.94,12
C[C@H](CO)N1C[C@H](C)[C@@H](CN(C)C(=O)Nc2ccc(C(F)(F)F)cc2)Oc2ccc(NC(=O)Nc3ccc4c(c3)OCO4)cc2C1=O,nt,nt,nt,2,nt,nt
CC1(C)CC(=O)C(N=Nc2ccc(-c3ccccc3)cc2)=C(O)C1,105,-12,1,-1,2.3,137*
O=C(COC(=O)c1ccc(Cl)nc1)Nc1ccc2c(c1)OCO2,94,-16,1,4,1,5
C=CCn1c(O)c(N=NC(=O)CNC(=O)c2ccco2)c2ccccc21,99,-6,-1,47,1.1,3
COc1ccccc1C(=O)NCC(c1cccs1)N1CCc2ccccc21 (stereo unspecified),nt,nt,nt,6,nt,nt
Clc1cc(Cl)c(OCc2nc(-c3ccccn3)no2)cc1Cl,132*,-48,2,10,5.2*,83
COc1ccc(C(=O)Nc2cccc(NC(=O)c3ccc(OC)c(OC)c3)n2)cc1OC,nt,nt,nt,14,nt,nt
CCNC(=S)N(CCc1ccccc1C)Cc1cc2cc(OC)c(OC)cc2[nH]c1=O,95,-11,0,57*,0.79,-5
Cc1ccc(CSc2nnc(-c3ccco3)o2)cc1,125,-14,2,6,3.9*,53
COc1ccc(OC)c(-n2c(=S)[nH]c3c(sc(=S)n3-c3ccccc3)c2=O)c1,99,-1,2,1,1.2,6
CCn1ncc(Cl)c1C(=O)Nc1cc([N+](=O)[O-])ccc1OC,119,-11,0,60*,1.2,-13
CC12CCC(=O)N1C(C(=O)N1CCN(S(=O)(=O)c3cccc(C(F)(F)F)c3)CC1)CS2 (stereo unspecified),nt,nt,nt,1,nt,nt
COc1ccc(N(CC(=O)NCCc2ccccc2)C(=O)c2csnn2)cc1,nt,nt,nt,5,nt,nt
O=C(Nc1ccc(F)cc1F)c1cncc(Br)c1,106,-8,1,38,0.96,11
COc1ccccc1CNC(=O)c1cnc2ccccn2c1=O,99,-6,0,38,1.1,-14
COc1ccc(/C=N/n2c(=O)[nH]c3c([nH]c4ccc(Br)cc43)c2=O)cc1CN1CCOCC1,106,-1,-1,56*,0.89,-2
C/C(=N\NC(=O)CC1N=C(Cc2ccccc2)NNC1=O)c1ccc(Cl)cc1Cl (stereo unspecified),97,-11,-1,2,0.79,-16
CCOC(=O)c1ccc(NC(=S)Nc2ccc(Br)cc2N)cc1,nt,nt,nt,24,nt,nt
CCC(=O)NN1CCc2cc3ccc(C)cc3nc21,nt,nt,nt,22,nt,nt
CCc1ccc(NC(=O)C2CC(=O)N(C(C)C)C2)cc1 (stereo unspecified),110,-10,1,78*,1.3,-13
CN(c1ccc(O)cc1)c1nc(-c2cccs2)cs1,141*,-29,1,47*,7*,173*
Cc1ccc(-c2cc(-c3ccccc3[N+](=O)[O-])[nH]n2)c(O)c1,98,-9,0,60*,4*,132
O=C(Nc1cccc(NC(=O)c2ccc3c(c2)OCO3)c1)c1ccccc1,102,-3,-1,32,1.3,-1

# Assay outcomes: PubChem, several laboratories
